# In ChEMBL document CHEMBL1150360, “Design, synthesis, and QSAR studies of novel lysine derives as amino-peptidase N/CD13 inhibitors” (Bioorg Med Chem, 2008):
# Key:
# [1] = molecular target: 72 kDa type IV collagenase (Homo sapiens, UniProt P08253); assay: Inhibition of MMP2
# Summary of the method: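 Gelatinase A enzyme, synthetic substrate and inhibitor dissolved together in 50 mmol/L sodium borate, pH 8.5, and incubated 30 min at 37 °C. 0.03% TNBS then added and incubated a further 20 min. Absorbance read at 450 nm.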
# [2] = Inhibition of aminopeptidase N
# Summary of the method: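 Porcine kidney microsomal aminopeptidase, 4 µg/mL final, preincubated 30 min at room temperature with inhibitor. Inhibitor solutions made in assay buffer and adjusted to pH 7.5. Substrate L-Leu-p-nitroanilide in 50 mM PBS, pH 7.2, at 37 °C; hydrolysis followed as absorbance change at 405 nm. IC50 determined.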
# Chain of 72 kDa type IV collagenase (P08253 whole entry): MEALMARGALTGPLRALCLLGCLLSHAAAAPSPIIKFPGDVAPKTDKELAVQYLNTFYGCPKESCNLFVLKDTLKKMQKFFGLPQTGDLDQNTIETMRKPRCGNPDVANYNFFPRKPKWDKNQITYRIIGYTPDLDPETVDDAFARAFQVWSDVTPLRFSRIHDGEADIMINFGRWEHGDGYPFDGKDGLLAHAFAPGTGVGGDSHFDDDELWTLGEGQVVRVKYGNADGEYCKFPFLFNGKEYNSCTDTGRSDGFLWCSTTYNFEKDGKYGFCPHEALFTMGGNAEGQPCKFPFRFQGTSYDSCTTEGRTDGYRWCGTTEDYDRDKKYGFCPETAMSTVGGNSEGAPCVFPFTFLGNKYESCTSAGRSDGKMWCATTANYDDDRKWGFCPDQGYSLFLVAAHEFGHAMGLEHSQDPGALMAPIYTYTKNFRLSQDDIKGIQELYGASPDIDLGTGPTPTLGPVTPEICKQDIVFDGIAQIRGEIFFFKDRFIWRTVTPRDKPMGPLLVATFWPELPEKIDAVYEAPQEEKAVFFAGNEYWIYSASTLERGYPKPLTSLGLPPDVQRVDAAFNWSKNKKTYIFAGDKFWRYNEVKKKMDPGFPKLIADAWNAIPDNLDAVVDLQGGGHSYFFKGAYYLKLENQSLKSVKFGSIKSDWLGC
Structure (SMILES),IC50 [1] [µM],IC50 [2] [µM],pIC50 [2]
O=C(NCCCC[C@H](NC(=O)c1ccc([N+](=O)[O-])cc1)C(=O)O)OCc1ccccc1,19.2,202,3.69
O=C(NCCCC[C@H](NC(=O)c1ccncc1)C(=O)O)OCc1ccccc1,8.76,292,3.54
O=C(NCCCC[C@H](NC(=O)c1ccc([N+](=O)[O-])cc1)C(=O)NO)OCc1ccccc1,32,108,3.97
O=C(NCCCC[C@H](NC(=O)c1ccc(Br)cc1)C(=O)NO)OCc1ccccc1,9.94,112,3.95
O=C(/C=C/c1ccccc1)N[C@@H](CCCCNC(=O)OCc1ccccc1)C(=O)O,50.5,215,3.67
O=C(NCCCC[C@H](NC(=O)c1cccc([N+](=O)[O-])c1)C(=O)O)OCc1ccccc1,7.48,111,3.96
O=C(NCCCC[C@H](NC(=O)c1ccc(Cl)cc1Cl)C(=O)NO)OCc1ccccc1,170,13.2,4.88
O=C(/C=C/c1ccccc1)N[C@@H](CCCCNC(=O)OCc1ccccc1)C(=O)NO,3.54,570,3.24
O=C(NCCCC[C@H](NC(=O)c1ccc(Br)cc1)C(=O)O)OCc1ccccc1,13.1,188,3.73
O=C(NCCCC[C@H](NC(=O)c1cnccn1)C(=O)NO)OCc1ccccc1,14.3,97,4.01
O=C(NCCCC[C@H](NC(=O)c1ccco1)C(=O)NO)OCc1ccccc1,8.08,159,3.8
O=C(NCCCC[C@H](NC(=O)c1cccc([N+](=O)[O-])c1)C(=O)NO)OCc1ccccc1,11.7,95.8,4.02
O=C(NCCCC[C@H](NC(=O)c1ccncc1)C(=O)NO)OCc1ccccc1,25.5,91.2,4.04
O=C(NCCCC[C@H](NC(=O)c1cccnc1)C(=O)NO)OCc1ccccc1,8,94.3,4.03

# More lines, now with the values ahead:
IC50 [1] [µM],IC50 [2] [µM],pIC50 [2],Structure (SMILES)
8.49,1120,2.95,O=C(NCCCC[C@H](NC(=O)c1ccco1)C(=O)O)OCc1ccccc1
12.6,159,3.8,O=C(NCCCC[C@H](NC(=O)c1cccs1)C(=O)NO)OCc1ccccc1
22,15.5,,CC(C)C[C@H](NC(=O)[C@@H](O)[C@H](N)Cc1ccccc1)C(=O)O [UBENIMEX]
3.14,167,3.78,O=C(NCCCC[C@H](NC(=O)c1cccnc1)C(=O)O)OCc1ccccc1
12.7,1250,2.9,O=C(NCCCC[C@H](NC(=O)c1cccs1)C(=O)O)OCc1ccccc1
2.93,197,3.7,O=C(NCCCC[C@H](NC(=O)c1cnccn1)C(=O)O)OCc1ccccc1
17.8,127,3.9,O=C(NCCCC[C@H](NC(=O)c1ccc(Cl)cc1Cl)C(=O)O)OCc1ccccc1
